Sampled rows, rich in hits. Any-hit rate of the full collection: about 2.7%.
ASAP1 inh: inhibitors of human ASAP1 ArfGAP activity; ASAP1-stimulated ARF1 GTP hydrolysis, GDP FP detection; inhibition, % at 16.5 µM; 360,000 compounds, 0.19% hits; in the data active = inhibition above about 25%;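 note: 0% = vehicle with enzyme and substrate and 100% = no enzyme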
PAFAH1B3 inh: blocks human PAF acetylhydrolase 1B catalytic subunit 3 | 340,000 compounds, 0.28% hits | recombinant PAFAH1B3, FP-rhodamine probe, fluorescence polarization | inhibition, % at 3.39 µM | AID 492972;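 active = inhibition above the screen-wide average of all tested compounds plus 3 SD, cut at about 25% in these data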;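 note: 0% = enzyme with DMSO only and 100% = wells lacking PAFAH1B3 protein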
Target sequence (Q15102 whole entry, looked up): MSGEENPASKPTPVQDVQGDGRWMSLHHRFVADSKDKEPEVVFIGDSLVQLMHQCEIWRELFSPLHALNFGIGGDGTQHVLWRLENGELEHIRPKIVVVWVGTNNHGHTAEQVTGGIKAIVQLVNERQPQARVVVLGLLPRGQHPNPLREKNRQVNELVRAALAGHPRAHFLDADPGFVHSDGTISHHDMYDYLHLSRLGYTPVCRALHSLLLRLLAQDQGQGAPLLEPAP
ARFGAP1 inhibitor: inhibitors of rat ARFGAP1; Arfgap1-stimulated ARF1 GTP hydrolysis, GDP FP detection; AID 651572; inhibition, % at 16.5 µM; Q62848; 360,000 compounds, 0.26% hits;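 active = inhibition above a per-plate limit, mean inhibition of low control wells plus 3 SD, cut at about 25% in these data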;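 note: 0% = DMSO wells with enzyme and 100% = wells lacking Arfgap1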
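Material: truncated rat Arfgap1 GAP domain; Incubation: compound-enzyme preincubation 20 min, reaction 120 min, detection 60 min, 25 °C; Read-out: percent inhibition of Arfgap1-stimulated GTP hydrolysis; Technique: FP, GDP Alexa 633 tracer displaced from anti-GDP antibody, 620/688 nm; Controls: No-Arfgap1 wells (100%) versus DMSO full-reaction wells (0%); Replication: single well per compound.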
PAFAH2 inh: PAFAH2 (human) inhibition. 340,000 compounds, 0.99% hits. inhibition, % at 3.39 µM. AID 492956. recombinant PAFAH2, FP-rhodamine activity probe, fluorescence polarization;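 active = inhibition above the mean over all tested compounds plus 3 SD, cut at about 30% in these data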;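 note: inhibitors block probe labeling of enzyme so polarization drops; 0% = enzyme with DMSO and 100% = wells lacking PAFAH2 protein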
pPAFAH inh: pPAFAH (human) enzyme inhibition; Q13093; recombinant pPAFAH, FP-rhodamine probe fluorescence polarization; inhibition, % at 3.39 µM; 330,000 compounds, 1.5% hits;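 active = inhibition above the mean inhibition across the screen plus 3 SD, cut at about 25% in these data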;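 note: inhibitors block binding of the rhodamine activity-based probe so polarization drops; 0% = enzyme with DMSO and 100% = wells lacking pPAFAH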
Target sequence (Q13093 whole entry, looked up): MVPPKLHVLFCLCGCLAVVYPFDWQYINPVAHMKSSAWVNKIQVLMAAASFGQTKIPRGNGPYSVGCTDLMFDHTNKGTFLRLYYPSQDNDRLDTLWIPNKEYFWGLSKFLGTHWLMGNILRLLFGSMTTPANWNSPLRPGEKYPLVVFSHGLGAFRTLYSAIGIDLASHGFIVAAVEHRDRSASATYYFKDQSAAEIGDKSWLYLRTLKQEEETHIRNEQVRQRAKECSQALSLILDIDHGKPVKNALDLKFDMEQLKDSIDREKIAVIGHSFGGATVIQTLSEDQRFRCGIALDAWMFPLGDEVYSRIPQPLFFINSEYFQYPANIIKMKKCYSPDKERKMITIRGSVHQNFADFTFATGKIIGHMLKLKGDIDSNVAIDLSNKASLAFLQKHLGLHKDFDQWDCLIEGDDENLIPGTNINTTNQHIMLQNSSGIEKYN
PAFAH1B2 inh: blocks human PAF acetylhydrolase 1b catalytic subunit 2 | recombinant PAFAH1B2, FP-rhodamine activity probe, fluorescence polarization | P68402 | inhibition, % at 3.39 µM | 340,000 compounds, 1.2% hits;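 active = inhibition above the mean of all tested compounds plus 3 SD, cut at about 24% in these data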;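 note: 0% = enzyme with DMSO and 100% = wells lacking PAFAH1B2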
PAFAH2 confirm: PAFAH2 (human) inhibition, confirmed | shares compounds with PAFAH2 inh | 2,300 compounds, 65% hits | inhibition, % at 3.39 µM | recombinant PAFAH2, FP-rhodamine activity probe, fluorescence polarization;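 active = mean inhibition over three repeats above a set limit taken from the earlier primary screen, cut at about 30% in these data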;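 note: inhibitor blocks binding of rhodamine activity probe so polarization falls; 0% = enzyme with DMSO and 100% = wells lacking PAFAH2 protein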
The depositor's hits bear a star; x = no result shown.

SMILES	ASAP1 inh	PAFAH1B3 inh	ARFGAP1 inhibitor	PAFAH2 inh	pPAFAH inh	PAFAH1B2 inh	PAFAH2 confirm
N#CCC(=O)Nc1ccc(C(=O)OCC(=O)N2CCCC2=O)cc1	-5.1	5.5	2.6	4.9	-0.9	-2.8	x
NC1=CC(=O)C(=O)c2ccccc21	5.4	11.6	-1.3	7.1	x	6.5	x
CCN(CC)S(=O)(=O)c1ccc2c(c1)nc(CCC(=O)OCC(=O)Nc1cc(Cl)cc(Cl)c1)n2C	15.0	-14.7	2.8	73.1*	6.3	-3.7	83.5*
COC(=O)C[C@@H]1C[C@H]2c3cc(NC(=O)Nc4ccccc4F)ccc3O[C@H]2[C@@H](CO)O1	2.6	x	-0.5	x	x	x	x
O=C(ON=C1CCN(S(=O)(=O)c2ccccc2)CC1)c1ccccc1	-1.8	5.6	-0.5	91.4*	1.6	10.0	82.9*
CC1=NN(c2nc(-c3ccc(C)cc3)cs2)C(=O)C1N=Nc1ccccc1O (stereo not drawn)	-0.6	x	13.2	x	16.6	x	x
CCOC(=O)N1CCN(C(=O)c2ccc3c(=O)n(CCOC)c(=O)[nH]c3c2)CC1	-5.9	-0.2	-6.8	-5.1	-3.0	0.3	x
C#Cc1cccc(C(=O)NC2CCCN(C3Cc4ccccc4C3)C2)c1 (stereo not drawn)	-15.2	5.2	-0.5	10.1	2.5	-1.1	x
CC(=O)Nc1ccc(C(=O)OCC(=O)NC2CCCCCC2)cc1	-5.6	x	-2.3	x	x	x	x
Cc1c(Cl)cnc(NC(=O)COC(=O)c2cccs2)c1Cl	-12.5	6.0	-6.2	57.6*	-1.0	-2.2	41.1*
CC(=O)c1c(C)[nH]c(C(=O)OCC(=O)NCC(C)C)c1C	7.5	7.5	-7.4	31.1*	-4.2	-2.1	16.3
O=C(COC(=O)C1CC2C=CC1C2)Nc1cccc(S(=O)(=O)N2CCCCC2)c1 (stereo not drawn)	-5.6	-2.0	-0.7	53.4*	6.8	6.5	41.1*
Cc1nc(NC(=O)COC(=O)/C=C/c2ccco2)c(Cl)cc1Cl	13.1	2.8	-3.1	35.0*	13.0	0.0	17.7
Cc1cccc(N2CC34C=CC(O3)C(C(=O)O)C4C2=O)c1 (stereo not drawn)	-2.0	1.1	2.7	0.7	-0.4	1.3	x
COc1ccc(/C=C/c2nc3ccccc3c(=O)o2)cc1	10.8	2.7	8.6	62.2*	-5.7	10.9	57.5*
CNS(=O)(=O)c1cccc(C(=O)OCC(=O)NC2CCCC2)c1	4.0	8.1	-2.8	46.3*	5.6	-2.6	27.6
CC(C)(C)SC(=O)CC1NS(=O)(=O)OCC1NC(=O)OCC(Cl)(Cl)Cl (stereo not drawn)	-4.3	4.5	-9.7	48.8*	-5.4	3.8	33.7*
Oc1ccccc1/C=N/NC(=S)NC1CC2CCC1C2 (stereo not drawn)	13.2	5.8	8.6	60.2*	11.5	11.0	28.3
Oc1ccc(Cl)cc1CNCc1cccc2ccccc12	3.4	-2.5	1.8	17.6	2.9	1.6	x
CCOc1ccc(NC(=O)COC(=O)c2cc(C)oc2C)cc1	1.7	5.6	5.3	56.9*	0.1	1.5	52.7*
C[C@@H]1CN(C(=O)OC(C)(C)C)CCN1c1ccc(Br)c(C#N)c1	-18.8	x	24.1	x	x	x	x
CCOC(=O)CC(=O)CSc1nc2c(c(-c3cccs3)c1C#N)CCC2	-5.0	5.7	-4.6	6.1	13.4	11.2	x
CCOC(=O)c1ccc(N2C(=O)C3CCOc4ccccc4C32)cc1 (stereo not drawn)	-8.0	9.6	2.8	80.4*	-0.9	9.1	62.5*
O=C(OCn1nnc2ccccc2c1=O)c1ccc(O)cc1	2.2	7.4	-0.4	33.3*	0.0	5.2	19.5
O=C1CC(N2CCSCC2)C(=O)N1c1ccc(F)cc1 (stereo not drawn)	4.6	2.1	1.2	-1.3	3.8	3.6	x
SMILES	ASAP1 inh	PAFAH1B3 inh	ARFGAP1 inhibitor	PAFAH2 inh	pPAFAH inh	PAFAH1B2 inh	PAFAH2 confirm
CCc1sc(C(=O)Nc2ncccc2O)cc1C	-9.5	4.3	19.8	30.4*	x	1.9	26.6
COc1ccccc1CNC(=O)COC(=O)c1ccncc1	-0.7	11.1	6.3	5.9	0.6	8.1	x
Nc1cc(S(=O)(=O)O)cc2ccc(S(=O)(=O)O)cc12	11.3	14.8	-2.9	1.5	x	4.5	x
CC1CCCN(C(=O)COC(=O)c2ccc3[nH]c4c(c3c2)CCCC4)C1 (stereo not drawn)	-3.3	-2.4	3.5	41.2*	9.0	5.0	26.2
O=C(O)/C(=C\c1ccccc1OC(F)F)c1ccc(-c2ccccc2)cc1	-6.8	2.6	-10.2	49.1*	13.2	-4.3	40.1*
O=S(=O)(c1ccc2c(c1)CCCN2)N1CCCC1	13.1	-0.8	-1.5	-0.9	-1.7	6.8	x
OCC1OC(C(N=Nc2ccccc2)=NNc2ccccc2)C(O)C1O (stereo not drawn)	6.5	x	11.3	x	x	x	x
COc1cccc(C(=O)OCn2nnc3ccccc3c2=O)c1OC	-1.1	-3.0	7.8	50.3*	9.5	0.2	45.4*
CCOC(=O)c1c(-c2ccccc2)oc2ccc(OCC(=O)NNC(=O)CCCC(=O)O)cc12	-9.0	23.2	-2.5	40.6*	x	17.1	3.3
N#Cc1ccc(NC(=O)COC(=O)c2cccnc2Cl)cc1	-17.4	0.4	2.9	43.4*	8.4	5.7	35.8*
CCCNC(=O)C1(C)CCCN(Cc2ccc(-n3ccnc3)cc2)C1 (stereo not drawn)	3.0	x	2.3	x	x	x	x
O=c1c(O)c(-c2ccccc2)oc2cc(O)cc(O)c12	16.7	22.6	15.6	13.1	6.6	11.9	x
O=C(/C=C/c1ccccc1)OCCN=C1NS(=O)(=O)c2ccccc21	-8.7	6.5	-6.3	30.3*	-0.5	3.7	22.1
CCCCc1nnc(SCC(=O)Nc2nccs2)n1CC	8.3	1.0	13.5	-1.4	3.1	3.0	x
COc1cccc(NC(=O)COC(=O)/C=C/c2c(C)nn(-c3ccccc3)c2C)c1	-10.0	-2.6	-10.8	78.3*	2.4	-8.6	80.3*
O=C(COC(=O)c1cc(Br)ccc1Cl)NC1CCCC1	4.1	-0.8	3.1	34.1*	15.6	0.3	30.3*

High-throughput results from PubChem.
